The source made the active and inactive calls. The calls are words filed in the database; no cut-off is given here.
Assays:
[1] = target: T1, Protein disulfide-isomerase (Bos taurus) (UniProt P05307); assay: Inhibition of bovine liver PDI at 50 uM preincubated for 30 mins followed by insulin addition for 1 hr by insulin-aggregation assay relative to control
T1 sequence (whole entry): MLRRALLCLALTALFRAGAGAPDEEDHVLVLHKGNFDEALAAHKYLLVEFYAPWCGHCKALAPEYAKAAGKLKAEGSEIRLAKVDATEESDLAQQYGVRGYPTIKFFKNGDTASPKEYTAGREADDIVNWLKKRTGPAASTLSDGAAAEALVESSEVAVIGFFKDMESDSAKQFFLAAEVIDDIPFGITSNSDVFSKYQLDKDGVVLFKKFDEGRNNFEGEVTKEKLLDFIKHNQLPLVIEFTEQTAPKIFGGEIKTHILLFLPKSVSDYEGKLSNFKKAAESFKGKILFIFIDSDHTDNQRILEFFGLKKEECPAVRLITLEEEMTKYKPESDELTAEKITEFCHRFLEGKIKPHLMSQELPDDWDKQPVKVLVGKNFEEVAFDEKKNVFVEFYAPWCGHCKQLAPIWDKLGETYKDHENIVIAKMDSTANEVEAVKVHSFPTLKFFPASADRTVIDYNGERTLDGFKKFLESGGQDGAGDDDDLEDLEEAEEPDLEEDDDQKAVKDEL

[2] = organism: Homo sapiens; assay: Nitrosylation activity at recombinant PDI (unknown origin) assessed as generation of s-nitrosylated PDI at 50 uM measured after 30 mins in presence of dithiothreitol by biotin switch assay based Western blot analysis
Method in brief: (§1)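 Biotin-switch detection of S-nitrosylated PDI: 400 ng purified recombinant PDI exposed to NO donor (1, 50, 300 or 600 μM) for 30 min, or left untreated.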

[3] = organism: Homo sapiens; assay: Nitrosylation activity at recombinant PDI (unknown origin) assessed as generation of S-nitrosylated PDI at 50 uM measured after 30 mins by biotin switch assay based Western blot analysis; method in brief: as §1
[4] = tested on: SH-SY5Y; assay: Antiproliferative activity against human SH-SY5Y cells assessed as cell growth inhibition at 600 uM by CCK-8 assay relative to control; format: functional; settings: read-out: GI
[5] = tested on: HeLa; assay: Antiproliferative activity against human HeLa cells assessed as cell growth inhibition at 600 uM by CCK-8 assay relative to control; format: functional; settings: read-out: GI
[6] = tested on: HeLa; assay: Antiproliferative activity against human HeLa cells assessed as cell growth inhibition by CCK-8 assay; format: functional, cell-based
[7] = tested on: HEK-293T; assay: Cytotoxicity against human HEK293T cells assessed as cell growth inhibition; format: cell-based
[8] = tested on: SH-SY5Y; assay: Antiproliferative activity against human SH-SY5Y cells assessed as cell growth inhibition by CCK-8 assay; format: functional, cell-based
[9] = tested on: SH-SY5Y; assay: Antiproliferative activity against human SH-SY5Y cells assessed as cell growth inhibition at 5 uM by CCK-8 assay; format: functional, cell-based
[10] = tested on: HeLa; assay: Antiproliferative activity against human HeLa cells assessed as cell growth inhibition at 5 uM by CCK-8 assay; format: functional, cell-based
[11] = target: T1, Protein disulfide-isomerase (Bos taurus); settings: 0.1 to 50 uM
[12] = target: T1, Protein disulfide-isomerase (Bos taurus); assay: Inhibition of bovine liver PDI preincubated for 30 mins followed by insulin addition for 1 hr by insulin-aggregation assay
[13] = organism: Homo sapiens; assay: Nitrosylation activity at recombinant PDI (unknown origin) assessed as generation of S-nitrosylated PDI at 600 uM measured after 30 mins in presence of dithiothreitol by biotin switch assay based Western blot analysis; method in brief: as §1
[14] = organism: Homo sapiens; assay: Nitrosylation activity at recombinant PDI (unknown origin) assessed as generation of S-nitrosylated PDI at 600 uM measured after 30 mins by biotin-switch assay based Western blot analysis; method in brief: as §1

inhibition [1] | Activity [2] | Activity [3] | inhibition [11] | inhibition [12] | Activity [13] | Activity [14] | Structure (SMILES) | inhibition of growth at 600 µM [4] | inhibition of growth at 600 µM [5] | growth inhibition (GI) [6] | Activity [7] | growth inhibition (GI) [8] | growth inhibition (GI) [9] | growth inhibition (GI) [10]
inactive | inactive | Active |  |  |  |  | N[C@@H](CCC(=O)N[C@@H](CSN=O)C(=O)NCC(=O)O)C(=O)O [S-NITROSOGLUTATHIONE] | 40% | 40% | Active | Non-Toxic | Active |  | 
 |  |  | Active |  |  |  | C#CCOC(=O)C1(C)c2[nH]c3ccccc3c2CCN1C(=O)CCl (stereo not given) |  |  |  |  |  | Active | Active
50% |  |  |  | Dose-dependent effect | inactive | Active | C#CCOC(=O)C1(C)c2[nH]c3ccccc3c2CCN1C(=O)CN(N=O)c1ccccc1 (stereo not given) | 40% | 40% | Dose-dependent effect | Non-Toxic | Dose-dependent effect |  | 

From ChEMBL document CHEMBL4610026, “Design, synthesis and evaluation of protein disulfide isomerase inhibitors with nitric oxide releasing activity” (Bioorg Med Chem Lett, 2020)
